Published values of several laboratories.
Compare with care: the assays were run in different laboratories.
Organism: Staphylococcus aureus
Effect on: microbial growth

Compound | method | strain | time | notes | MIC
O=C(Nc1ccccc1F)c1ccccc1O | broth dilution | ATCC29213 | – | – | 32 µg/mL
Cc1nc(O)n2ncc(Cl)c2n1 | – | – | – | – | > 128 µg/mL
O=C(O)c1cn(C2CC2)c2cc(N3CCNCC3)c(F)cc2c1=O | – | ATCC43300 | – | drug-resistant strain | 0.31 µg/mL
CC(C)Oc1c(NC(=O)c2ccc(NC(=O)[C@H](CC(N)=O)NC(=O)c3ccc(NC(=O)c4ccc(NC(=O)c5ccc([N+](=O)[O-])cc5)cc4)cc3)cc2)ccc(C(=O)Nc2ccc(C(=O)O)cc2)c1O | – | ATCC29213 | – | – | > 64 µg/mL
O=C(CCc1cc(O)c(O)c(O)c1)NCCCCCCCC[P+](c1ccccc1)(c1ccccc1)c1ccccc1.[Br-] | broth dilution | ATCC43300 MRSA | 18 h | – | 8 µg/mL
O=S(=O)(NCCNC/C=C/c1ccc(Br)cc1)c1cccc2cnccc12 | – | NCTC8325 | – | – | > 30 µM
C/C=C(\C)c1cc(O)c(C)c(OC(=O)c2c(C)cc(O)c(Cl)c2O)c1 | – | MRSA | – | – | 8 µg/mL
CC1(C)S[C@@H]2[C@H](NC(=O)[C@H](N)c3ccccc3)C(=O)N2[C@H]1C(=O)O | broth dilution | ATCCBAA44 | – | – | 16 µg/mL
COc1c(C)c(O)c(C)c(O)c1C(=O)/C=C/c1ccccc1 | broth dilution | ATCC25923 | – | – | 2500 µg/mL
CC(C)(O/N=C(\C(=O)N[C@@H]1C(=O)N2C(C(=O)[O-])=C(C[n+]3ccccc3)CS[C@H]12)c1csc(N)n1)C(=O)O | broth dilution | MRSA | 18 h | clinical isolate | 64 µg/mL
CC(C)Oc1c(NC(=O)c2ccc(NC(=O)[C@H](CC(N)=O)NC(=O)c3ccc(NC(=O)c4ccc(C#N)cc4)cc3)cc2)ccc(C(=O)O)c1O | – | ATCC29213 | – | – | > 64 µg/mL
Nc1c(C(=O)Nc2ccc(C3=NCCN3)cc2)cccc1C(=O)Nc1ccc(C2=NCCN2)cc1 | – | – | – | – | > 64 µg/mL
C/C=C(\C)c1cc(OC(=O)c2c(O)c(C)c(O)c(Cl)c2/C(C)=C/C)c(C)c(O)c1C(=O)O | broth dilution | 745524 | – | – | 32 µg/mL
CCCCCCC#Cc1cncc(-c2nnc(SCc3ccc([N+](=O)[O-])o3)n2C2CC2)c1 | – | MRSA | – | drug-resistant strain | ≥ 20 µg/mL
CC(C)/N=C(\N)c1ccc(NC(=O)c2ccc(C(=O)Nc3ccc(/C(N)=N/C(C)C)cc3)cc2)cc1 | – | – | – | – | 4 µg/mL
C=CCn1c(-c2ccc(Cl)cc2)nc2ccc(C)cc21 | broth dilution | ATCC29213 MSSA | – | – | 32 µg/mL
CC1=NN(CNc2ccc(C(=O)O)cc2)C(=O)C1=NNn1c(-c2ccccc2)nc2ccccc2c1=O | broth dilution | – | 24 h | – | 50.5 µM
Cc1ccc2nc(-c3ccc([N+](=O)[O-])cc3)n(Cc3ccccc3Cl)c2c1 | broth dilution | ATCC29213 MSSA | – | – | 32 µg/mL
Cc1ccc(C)n1-c1ccc(-c2nnc(-c3cccc([N+](=O)[O-])c3)[nH]2)cc1 | broth dilution | ATCC11632 | 18 h | – | 8 µg/mL
C[n+]1c(/C=C/c2ccc(O)cc2)cc(/C=C2\Sc3ccccc3N2CCCN2CCCC2)c2ccccc21.[I-] | broth dilution | ATCCBAA44 | – | – | 32 µg/mL

Compound | method | strain | time | notes | MIC
Clc1ccc(-c2nc3ccccc3n2Cc2ccccc2)cc1 | broth dilution | ATCC29213 MSSA | – | – | 64 µg/mL
CCOc1ccc(-c2nc3cc(-c4nc5cc(N6CCN(C)CC6)ccc5[nH]4)ccc3[nH]2)cc1 | broth dilution | 29213 | 24 h | – | 2 to 4 µg/mL
CC[C@H]1OC(=O)[C@H](C)[C@@H](O[C@H]2C[C@@](C)(OC)[C@@H](O)[C@H](C)O2)[C@H](C)[C@@H](O[C@@H]2O[C@H](C)C[C@H](N(C)C)[C@H]2O)[C@](C)(O)C[C@@H](C)C(=O)[C@H](C)[C@@H](O)[C@]1(C)O | – | 156 | – | clinical isolate | > 100 µM
O=[N+]([O-])c1ccc(-c2nc3ccccc3[nH]2)cc1 | broth dilution | ATCC29213 MSSA | – | – | 128 µg/mL
O=C(CCCCCCCC[P+](c1ccccc1)(c1ccccc1)c1ccccc1)Nc1cc(O)c(O)c(O)c1.[Br-] | broth dilution | ATCC43300 MRSA | 18 h | – | 16 µg/mL
O=C1NC(=S)S/C1=C\c1ccc(-c2ccc(N(c3ccccc3)c3ccccc3)cc2)cc1 | broth dilution | ATCC43300 | – | – | 250 µg/mL
Oc1ccccc1-c1nc2ccccc2[nH]1 | broth dilution | ATCC29213 MSSA | – | – | 256 µg/mL
C/C=C(\C)c1cc(O)c(C)c(OC(=O)c2c(C)c(Cl)c(O)c(Cl)c2O)c1 | broth dilution | 745524 | – | – | 4 µg/mL
O=C(Nc1ccc(Nc2ccccc2)cc1)Nc1ccc(Cl)c(C(F)(F)F)c1 | – | NCTC8325 | 24 h | – | 3 µM
CC(C)Oc1c(NC(=O)c2ccc(NC(=O)[C@H](CC(N)=O)NC(=O)c3ccc(NC(=O)C(C)Sc4ccc(C#N)cc4)cc3)cc2)ccc(C(=O)Nc2ccc(C(=O)O)cc2)c1O (stereo partly shown) | – | ATCC29213 | – | – | > 64 µg/mL
CN[C@H](CC(C)C)C(=O)N[C@H]1C(=O)N[C@@H](CC(N)=O)C(=O)N[C@H]2C(=O)N[C@H]3C(=O)N[C@H](C(=O)N[C@H](C(=O)O)c4cc(O)cc(O)c4-c4cc3ccc4O)[C@H](O)c3ccc(c(Cl)c3)Oc3cc2cc(c3O[C@@H]2O[C@H](CO)[C@@H](O)[C@H](O)[C@H]2O[C@H]2C[C@](C)(N)[C@H](O)[C@H](C)O2)Oc2ccc(cc2Cl)[C@H]1O | broth dilution | 745524 | – | – | 1 µg/mL
COc1ccc(NCc2ccc(Oc3ccccn3)cc2)cc1 | – | – | – | – | > 3.1 µg/mL
CC1(C)S[C@@H]2[C@H](NC(=O)[C@H](N)c3ccccc3)C(=O)N2[C@H]1C(=O)O | broth dilution | ATCC29213 | – | – | 1 µg/mL
O=C(O)c1cn(C2CC2)c2cc(N3CCNCC3)c(F)cc2c1=O | – | – | – | – | 1.6 µg/mL
CC(C)Oc1c(NC(=O)c2ccc(NC(=O)[C@H](CC(N)=O)NC(=O)c3ccc(NC(=O)c4ccc(S(C)(=O)=O)cc4)cc3)cc2)ccc(C(=O)Nc2ccc(C(=O)O)cc2)c1O | – | ATCC29213 | – | – | > 64 µg/mL
O=C(Nc1ncc([N+](=O)[O-])s1)C1CCCCC1 | broth dilution | MRSA | – | – | 125 µM
CN(C)[C@@H]1C(O)=C(C(N)=O)C(=O)[C@@]2(O)C(O)=C3C(=O)c4c(O)cccc4[C@@](C)(O)[C@H]3C[C@@H]12 | – | ATCC43300 | – | – | 2 µg/mL
O=[N+]([O-])c1cnc2ccc(F)cc2c1O | – | – | – | – | > 128 µg/mL
COc1cccc(-c2nc3ccc(C)cc3[nH]2)c1 | broth dilution | ATCC29213 MSSA | – | – | 128 µg/mL
C/C(=C\c1ccc(C#N)cc1)C(=O)Nc1ccc(C(=O)N[C@@H](CC(N)=O)C(=O)Nc2ccc(C(=O)Nc3ccc(C(=O)Nc4ccc(C(=O)O)cc4)c(O)c3OCC(C)C)cc2)cc1 | – | ATCC29213 | – | – | 0.06 µg/mL

Compound | method | strain | time | notes | MIC
CN[C@H](CC(C)C)C(=O)N[C@H]1C(=O)N[C@@H](CC(N)=O)C(=O)N[C@H]2C(=O)N[C@H]3C(=O)N[C@H](C(=O)N[C@H](C(=O)O)c4cc(O)cc(O)c4-c4cc3ccc4O)[C@H](O)c3ccc(c(Cl)c3)Oc3cc2cc(c3O[C@@H]2O[C@H](CO)[C@@H](O)[C@H](O)[C@H]2O[C@H]2C[C@](C)(N)[C@H](O)[C@H](C)O2)Oc2ccc(cc2Cl)[C@H]1O | broth dilution | ATCC6538 | – | – | 0.49 µg/mL
CN(C)[C@@H]1C(O)=C(C(N)=O)C(=O)[C@@]2(O)C(O)=C3C(=O)c4c(O)cccc4[C@@](C)(O)[C@H]3C[C@@H]12 | – | 129 | – | clinical isolate | ≤ 0.1 µM
c1ccc2c(-c3cnn4cc(-c5ccc(N6CCNCC6)cc5)cnc34)ccnc2c1 | – | NCTC8325 | – | – | > 30 µM
O=C(O)c1cn(C2CC2)c2cc(N3CCNCC3)c(F)cc2c1=O | broth dilution | ATCC25923 | – | – | 0.49 µg/mL
COc1cc2nccc(Oc3ccc(NC(=O)NC4CC4)c(Cl)c3)c2cc1C(N)=O | – | NCTC8325 | – | – | > 30 µM
COc1c(C)c(OC(=O)c2ccc(C)cc2)c(C)c(O)c1C(=O)/C=C/c1ccccc1 | broth dilution | ATCC25923 | – | – | 5000 µg/mL
O=C(Nc1ccc(Cl)c(C(F)(F)F)c1)Nc1cccc2c1OC(F)(F)O2 | – | NCTC8325 | – | – | 0.5 µM
CN[C@H](CC(C)C)C(=O)N[C@H]1C(=O)N[C@@H](CC(N)=O)C(=O)N[C@H]2C(=O)N[C@H]3C(=O)N[C@H](C(=O)N[C@H](C(=O)O)c4cc(O)cc(O)c4-c4cc3ccc4O)[C@H](O)c3ccc(c(Cl)c3)Oc3cc2cc(c3O[C@@H]2O[C@H](CO)[C@@H](O)[C@H](O)[C@H]2O[C@H]2C[C@](C)(N)[C@H](O)[C@H](C)O2)Oc2ccc(cc2Cl)[C@H]1O | – | ATCC25923 | – | – | 0.39 µg/mL
C/C=C(\C)c1cc(OC(=O)c2c(C)c(Cl)c(O)c(Cl)c2O)c(C)c(O)c1C(=O)O | broth dilution | 16162 | – | – | 64 µg/mL
COc1ccc(-c2ccc3c(N4CCOCC4)nc(N4C[C@@H](C)O[C@@H](C)C4)nc3n2)cc1CO | – | NCTC8325 | – | – | > 30 µM
O=C(O)CN1C(=O)/C(=C/c2c3ccccc3c(-c3ccc(N(c4ccccc4)c4ccccc4)cc3)c3ccccc23)NC1=S | broth dilution | ATCC6538 | – | – | > 1000 µg/mL
CC(C)Oc1c(NC(=O)c2ccc(NC(=O)[C@H](CC(N)=O)NC(=O)c3ccc(NC(=O)c4ccc(C#N)nc4)cc3)cc2)ccc(C(=O)Nc2ccc(C(=O)O)cc2)c1O | – | ATCC29213 | – | – | 64 µg/mL
O=C(Nc1cccc(NC(=O)Nc2ccc(Cl)c(C(F)(F)F)c2)c1)Nc1ccc(Cl)c(C(F)(F)F)c1 | – | NCTC8325 | 24 h | – | 1 µM
Cc1ccc2nc(-c3ccc(Cl)cc3)[nH]c2c1 | broth dilution | ATCC29213 MSSA | – | – | 256 µg/mL
Cc1ccc(NC(=O)Nc2ccc3c(c2)OC(F)(F)O3)cc1 | – | NCTC8325 | – | – | > 100 µM
O=C1NC(=S)S/C1=C\c1c2ccccc2c(-c2ccc(N(c3ccccc3)c3ccccc3)cc2)c2ccccc12 | broth dilution | ATCC6538 | – | – | > 1000 µg/mL
O=C(O)c1cn(C2CC2)c2cc(N3CCNCC3)c(F)cc2c1=O | broth dilution | ATCC29213 MSSA | – | – | 8 µg/mL
Cc1ccc(C)n1-c1ccc(-c2nnco2)cc1 | broth dilution | ATCC11632 | 18 h | – | 2 µg/mL
